# Source: PubChem BioAssay (several laboratories)
# A selection: hits, their analogues and other compounds. The true share with any hit is near 3.8%.
# sdo1 growth: restores growth of sdo1-depleted yeast | S. cerevisiae sdo1-depleted JHY4D growth rescue, OD600 30 h; active compounds read high; pdr5 snq2 efflux-pump mutant strain | z-score at 10 µM | 0.21% of 140,000 active;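 active = z-score above 3 at both the 24 hr and the 30 hr optical density reads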;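 note: z-score against mean and SD of all compound wells on the same plate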
# Yeast lifespan up: extends the lifespan of yeast. 0.68% of 130,000 active. inhibition of the nicotinamide effect, % at 10 µM. S. cerevisiae growth with nicotinamide, OD615; deaD strain in restrictive glucose medium;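 active = inhibition above a set limit, placed 3 SD over the median of all compounds, cut at about 26% in these data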;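 note: 0% = nicotinamide-treated wells and 100% = cells grown without nicotinamide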
#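 Material: Modified budding yeast, DeaD strain | Medium: Restrictive glucose medium | Probe or stimulus: 1.5 mM nicotinamide | Dosing: Single dose 10 µM compound, 0.25% DMSO | Times: 48 h at 30 °C | Technique: OD615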
# Measles CPE: protection of cells from measles virus. AID 841. 1.5% of 140,000 active. Measles virus-infected cells, CPE protection, absorbance. protection (pct of control), % at 4 µM; in the data active = protection mostly above about 24%, no sharp cut-off; inactive = mostly below about 26%
# RAM network inh: yeast RAM network inhibition. S. cerevisiae dse1pr::URA3 reporter, 5-FOA growth OD615, 2 d; analog-sensitive cbk1-as2 kinase mutant strain. inhibition, % at 50 µM. 1.8% of 190,000 active;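 active = inhibition above a set limit, 3 SD over mean compound inhibition, cut at about 8.4% in these data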;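 note: 0% = DMSO-only wells with no growth and 100% = 10 µM 1-NA-PP1 full growth; inhibition rescues growth on 5-FOA so higher OD means more RAM inhibition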
# BB579 growth dn: yeast BB579 growth reduction in restrictive medium. S. cerevisiae BB579 growth, OD615, 48 h. inhibition, % at 10 µM. 0.51% of 140,000 active;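 active = inhibition above a set limit, 3 SD over the mean compound inhibition, cut at about 44% in these data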
#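 Detection: OD615 turbidity measurement; Material: Saccharomyces cerevisiae DeaD strain BB579, replicative lifespan model yeast; Timing: 48 h exposure, 30 °C; Doses: single 10 µM dose; Medium: CSMM-D restrictive synthetic medium containing dextrose (glucose); Controls: amphotericin B at 10 µg/mL as positive control.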
# SDO1 rescue DR: confirmation of growth rescue in SDO1-depleted yeast, bone marrow failure | shares compounds with sdo1 growth | AID 949 | OD recovery (test concentration not listed) | 44% of 440 active | S. cerevisiae JHY4D (SDO1-depleted) growth rescue, OD600, 30 h; active compounds read high; efflux-deficient strain, SNQ2 and PDR5 mutated;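 active = yeast growth recovered at 30 hours, either rising with dose fitted slope above 0.001 or with average optical density gain above 0.07, some results past the limit were not filed as active; inactive = growth falling with dose or no effect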;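 note: gain in OD600 from 0 h to 30 h averaged across all seven doses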
# * = called active by the depositor; . = not tested or not shown.
SMILES,sdo1 growth,Yeast lifespan up,Measles CPE,RAM network inh,BB579 growth dn,others
Cc1c(NC(=O)c2ccc(-c3ccc([N+](=O)[O-])cc3Cl)o2)c(=O)n(-c2ccccc2)n1C,.,.,.,1,.,
COc1cc(-c2nc3c(c(C)nn3-c3ccccc3)c3cc(OC)c(OC)cc23)ccc1O,-1.1,-7,5,8.9*,-57,
O=C(COc1ncnc2ccccc12)Nc1cccc(S(=O)(=O)N2CCOCC2)c1,3.6*,-2,11,2,-32,SDO1 rescue DR=0.066
COC(=O)c1c(C(=O)OC)c2cc(C)ccn2c1Cl,11*,-29,9,0,-10,SDO1 rescue DR=0.084*
c1cc2c(cnc3cscc32)s1,0.99,-4,34*,0,-7,
O=C1CC(N2CCN(c3ccc(F)cc3)CC2)C(=O)N1Cc1cccs1 (stereo not given),0.01,-8,1,2,-61,
O=C(Cc1cccs1)Nc1cccnc1,-0.36,1,17,0,-27,
Nc1nccc(-c2ccc(-n3cnc4ccccc43)cc2)n1,.,.,.,0,.,
CON/C=C(\C=Nc1ccccc1)c1ncc(C(F)(F)F)cc1Cl,-0.44,-6,19,6,-30,
CCOC(=O)C1=C(C)Nc2ccccc2N=C1NC(=O)c1ccc(Cl)c(S(=O)(=O)N2CCCC2)c1,.,.,.,8.7*,.,
c1ccc(-c2nnc3n2N=C(c2ccc4c(c2)OCO4)CS3)nc1,0.87,-3,17,9.2*,-55,
CCCCNC(=O)C(=O)N/N=C/c1ccc(OCC(=O)Nc2cccc(OC)c2)c(OC)c1,1.3,-6,9,1,-24,
O=C(OCc1cc(=O)n2c(n1)sc1ccccc12)c1cccc(O)c1,-1.1,-1,6,4,-17,
CCOC(=O)CSc1nc2cc(S(=O)(=O)Nc3ccccc3OC)ccc2o1,-0.8,-5,14,3,-33,
COc1ccc2cc3cc(C(=O)Nc4ccc5c(c4)OCCO5)oc3nc2c1,0.91,-2,34,4,-5,SDO1 rescue DR=0.057
O=C(NCC(c1cccs1)N1CCOCC1)c1ccccc1NS(=O)(=O)c1ccc(Cl)c([N+](=O)[O-])c1 (stereo not given),-0.03,15,6,1,-11,
COc1ccccc1-c1nc2cc3ccccc3cc2nc1-c1ccccc1,-0.82,4,4,11*,-57,
CC(C)(C)NC(=O)c1cccc(NC(=O)CSc2ccc(Cl)cc2)c1,-0.46,0,9,5,-51,
C=CCn1c(SCC(=O)c2ccc(Cl)cc2)nnc1-c1ccc2c(c1)OCO2,-1.8,10,3,4,-65,
CC(=O)c1cnn(-c2cc(Oc3cccc(C)c3)ncn2)c1C,6.9*,-12,51*,1,-31,SDO1 rescue DR=0.05
O=C(COC(=O)/C=C/c1ccccc1[N+](=O)[O-])Nc1ccc(OC(F)F)cc1,11*,3,13,3,3,SDO1 rescue DR=0.067
CCOC(=O)CCCNC(=O)COc1ccccc1C#N,0.31,66*,5,2,-11,
CCOC(=O)COc1c(Br)cc(/C=C2\SC(=O)N(CC(=O)N3CCCC3)C2=O)cc1OC,-0.3,-11,21,11*,-52,
O=C(NCc1ccncc1)C(=O)N/N=C/c1ccccn1,.,.,.,0,.,
Cc1cccc(C)c1NC(=O)CN1C(=O)NC(C)(CCc2ccccc2)C1=O (stereo not given),.,.,.,1,.,
SMILES,sdo1 growth,Yeast lifespan up,Measles CPE,RAM network inh,BB579 growth dn,others
COc1ccc(C(=O)N2CCN=C2SCc2cccnc2)cc1OC,2,-4,12,1,-2,SDO1 rescue DR=0.042
CC(=O)N(CN1C(=O)CCC1=O)c1cccc(Cl)c1,0.29,-1,8,0,-36,
CCOc1ccc(C(=O)NC(=S)NCc2cccnc2)cc1,2.5,-3,4,0,17,SDO1 rescue DR=0.11*
Cc1cc(C)nc(NS(=O)(=O)c2ccc(NC(=O)C3(c4ccc([N+](=O)[O-])cc4)CCCC3)cc2)n1,0.65,2,13,1,-14,
COC(=O)c1ccc2c(c1)C(=O)/C(=C/c1ccc(O)cc1)O2,3.5*,-6,6,1,-9,SDO1 rescue DR=0.06
CC(C)c1ccc(C2C3=C(COC3=O)Nc3cc4c(cc32)OCO4)cc1 (stereo not given),.,.,.,3,.,
CCOC(=O)c1oc2ccccc2c1NC(=O)c1cccc(OC)c1OC,-0.23,15,3,6,-45,SDO1 rescue DR=0.095*
Cc1c(C#N)c2ncn(CCCN(C)C)c(=O)c2n1-c1ccccc1,3.6*,-5,0,2,-29,SDO1 rescue DR=0.1*
COC(=O)Cn1cc(/C=N/NC(=O)c2ccc(C#N)cc2F)c2ccccc21,4*,-12,6,2,-43,SDO1 rescue DR=0.069
CC1(C)CCCN(C(=O)N2c3ccccc3Sc3ccccc32)C1,-0.46,-7,7,11*,-35,
COc1cccc(NC(=S)NNC(=O)C(C)n2nc(C)c([N+](=O)[O-])c2C)c1 (stereo not given),4*,-9,3,1,-35,SDO1 rescue DR=0.063
CCOc1cc(C(=O)NCc2ccc(-c3nc4ccccc4o3)cc2)cc(OCC)c1OCC,1.2,-9,4,4,-19,SDO1 rescue DR=0.048
Cn1c(=O)c2c(ncn2CC(=O)N2CCN(c3cccc(Cl)c3)CC2)n(C)c1=O,14*,-2,3,2,-22,SDO1 rescue DR=0.049
Cn1cccc1C(=O)C(=O)Nc1cc(Cl)cc(Cl)c1,-1.1,-11,15,3,-73,
COc1ccccc1Nc1nc(N)nc(CN2CC(C)CC(C)C2)n1 (stereo not given),.,.,.,4,.,
O=C(NC(c1ccccc1)c1ccccc1)C1CCCN(S(=O)(=O)c2cnc[nH]2)C1 (stereo not given),0.32,-9,5,1,18,
CCN1C(=O)C(O)(CC(=O)c2ccc(-n3cccc3)cc2)c2ccccc21 (stereo not given),3*,1,24,1,-38,SDO1 rescue DR=0.1*
Cc1ccc(-n2nc(C)c(NC(=O)CCl)c2C)cc1,1.1,-3,20,0,-7,
CC(C)OCCCNC(=O)NC12CC3CC(CC(C3)C1)C2,9.4*,-10,4,0,-29,SDO1 rescue DR=0.079*
CCCCOc1ccc(C(=O)C(CN2CCOCC2)c2ccccc2)cc1 (stereo not given),-2.4,.,41*,0,-2,
CSc1nc(N)nc(SCC(=O)c2ccc(C)cc2)c1C#N,1.3,-5,21,6,-24,SDO1 rescue DR=0.076*
CCCCn1c(NCc2ccccc2NS(=O)(=O)c2ccc(C)cc2)nc2ccccc21,-0.87,-13,4,-2,-24,
O=C(O)c1ccccc1Nc1ccc([N+](=O)[O-])cc1,-0.63,-5,83*,1,95*,
CC(=O)c1ccc(N2Cc3ccccc3C3(CCOCC3)C2=N)cc1,.,.,.,2,.,
CCOc1ccc(NC(=O)c2ccncc2)cc1,4.1*,-33,0,2,-6,SDO1 rescue DR=0.062
